Here are results for nine compounds from ChEMBL document CHEMBL2417525, “In vitro pharmacological and toxicological effects of norterpene peroxides isolated from the Red Sea sponge Diacarnus erythraeanus on normal and cancer cells” (J Nat Prod, 2013).

Calls of active or inactive are those of the source. The rule behind the calls is not given here.

Assay [1] has as its system PC-3. Nature of the assay: Induction of apoptosis in human PC3 cells at 1 uM after 72 hrs by TUNEL staining. Type of assay: functional. Summed up: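 TUNEL apoptosis staining with a commercial kit, read by flow cytometry. PC3 prostate cells were untreated or exposed to 1 μM for 72 h, four replicates. Kit-supplied lymphoma cells served as extra negative and positive controls.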

Assay [2] relates to MCF7. Nature of the assay: Cytotoxicity against human MCF7 cells after 72 hrs by MTT assay. It counts as functional, cell-based. A digest of the protocol: (§1)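 MTT reduction read by spectrophotometry after 72 h compound exposure; growth measured as treated vs control optical density, IC50 taken as the concentration giving 50% growth reduction. Six replicates per condition. Cells grown in RPMI with 10% heat-inactivated FBS, 4 mM glutamine, gentamicin and penicillin–streptomycin; NHDF fibroblasts were instead kept in FGM-2 fibroblast medium.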

Assay [3] concerns PC-3. Nature of the assay: Cytotoxicity against human PC3 cells after 72 hrs by MTT assay. It counts as functional, cell-based. A digest of the protocol:
as §1
In general terms: Formazan colour is commonly taken as a measure of viable cells.

A short description of assay [4]: Cytotoxicity against human Hs683 cells after 72 hrs by MTT assay. It counts as functional, cell-based, Hs 683. Summed up: as §1
For assay [5], the system named is A549. Put plainly: Cytotoxicity against human A549 cells after 72 hrs by MTT assay. Type of assay: functional, cell-based. A digest of the protocol: as §1
The subject of assay [6] is U-251. Nature of the assay: Cytotoxicity against human U251 cells after 72 hrs by MTT assay. It counts as functional, cell-based. Summed up:
as §1

A short description of assay [7]: Cytotoxicity against human U373 cells after 72 hrs by MTT assay. It counts as functional, cell-based, U-373MG ATCC. Summed up:
as §1

Assay [8] concerns SK-MEL-28. Put plainly: Cytotoxicity against human SK-MEL-28 cells after 72 hrs by MTT assay. It counts as functional, cell-based. A digest of the protocol:
as §1

Assay [9] concerns LoVo. Put plainly: Cytotoxicity against human LoVo cells after 72 hrs by MTT assay. It counts as functional, cell-based. Summed up: as §1
For assay [10], the system named is NHDF. Put plainly: Cytotoxicity against human NHDF cells after 72 hrs by MTT assay. Type of assay: cell-based. A digest of the protocol:
as §1

Assay [11] deals with U-373MG ATCC. Put plainly: Cytotoxicity against human U373 cells assessed as growth inhibition at 10 uM […] by quantitative video microscopic analysis. Type of assay: functional, cell-based. A digest of the protocol: (§2)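 Computer-assisted phase-contrast time-lapse microscopy in T25 flasks with 10 μM compound. Cells were counted on images at 6, 12, 24 h for U373 and A549, and at 24, 48, 72 h for SKMEL-28. Global growth is last-image count over first-image count. The ratio index is treated global growth over untreated control global growth. Run in triplicate.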

Assay [12] deals with HBL-100. Put plainly: Cytotoxicity against human HBL100 cells after 72 hrs by MTT assay. It counts as cell-based. The following applies: HBL-100, 72 h. Summed up: as §1
Assay [13] deals with SK-MEL-28. Nature of the assay: Cytotoxicity against human SK-MEL-28 cells assessed as growth inhibition at 10 uM after 24 hrs by MTT assay. It counts as functional, cell-based.
The test system of assay [14] is Hs 683. Nature of the assay: Induction of ROS production in human Hs683 cells at 10 uM after 72 hrs by flow cytometry. It counts as functional. A digest of the protocol: (§3)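 Hs683 and U373 glioma cells were exposed to 10 μM for 48 and 72 h; the positive control was 4 mM H2O2 for 1 h. Cells were then loaded with 20 μM DCFH-DA in phenol-red-free RPMI for 1 h at 37 °C, washed twice and detached. Fluorescence was measured by flow cytometry, run once in quadruplicate.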
Background: Flow cytometry measures light scatter and fluorescence of single cells or particles in a stream.

Assay [15] concerns A549. Put plainly: Cytotoxicity against human A549 cells assessed as growth inhibition at 10 uM […] by quantitative video microscopic analysis. It counts as functional, cell-based. A digest of the protocol:
as §2

Assay [16] deals with A549. Nature of the assay: Cytotoxicity against human A549 cells assessed as growth inhibition at 10 uM after 24 hrs by MTT assay. It counts as functional, cell-based.
Assay [17] has as its system HaCaT. Put plainly: Cytotoxicity against human HaCaT cells after 72 hrs by MTT assay. Type of assay: cell-based. Summed up: as §1
Assay [18] relates to U-373MG ATCC. Nature of the assay: Induction of ROS production in human U373 cells at 10 uM after 48 hrs by flow cytometry. It counts as functional, cell-based. A digest of the protocol: as §3
In assay [19] the test system is U-373MG ATCC. Nature of the assay: Induction of apoptosis in human U373 cells at 1 uM after 72 hrs by TUNEL staining. It counts as functional, cell-based.
Assay [20] has as its system SK-MEL-28. Nature of the assay: Cytotoxicity against human SK-MEL-28 cells assessed as growth inhibition at 10 uM after 24 to 72 hrs by quantitative video microscopic analysis. Type of assay: functional, cell-based. A digest of the protocol: as §2
Assay [21] concerns U-373MG ATCC. Put plainly: Cytotoxicity against human U373 cells assessed as growth inhibition at 10 uM after 24 hrs by MTT assay. It counts as functional, cell-based.
The nature of assay [22]: Induction of ROS production in human U373 cells at 10 uM after 72 hrs by flow cytometry. It counts as functional, U-373MG ATCC. A digest of the protocol: as §3
Assay [23] concerns Hs 683. Nature of the assay: Induction of apoptosis in human Hs683 cells at 1 uM after 72 hrs by TUNEL staining. It counts as functional, cell-based.
The subject of assay [24] is B16-F10. Nature of the assay: Cytotoxicity against mouse B16F10 cells after 72 hrs by MTT assay. It counts as functional, cell-based. The conditions noted are these: B16-F10, 72 h. A digest of the protocol: as §1
The mark [25] stands for this setting: Homo sapiens, MCF7, 72 h, read-out: IC50.
Setting [26] is: Homo sapiens, PC-3, 72 h, read-out: IC50.
Setting [27] is: Homo sapiens, Hs 683, 72 h, read-out: IC50.
[28] abbreviates: Homo sapiens, A549, 72 h, read-out: IC50.
[29] abbreviates: Homo sapiens, U-251, 72 h, read-out: IC50.
Where [30] appears, read: Homo sapiens, U373 MG, 72 h, read-out: IC50.
The mark [31] stands for this setting: Homo sapiens, SK-MEL-28, 72 h, read-out: IC50.

Compound `O=C1N[C@@H]2C(=C[C@H](O)[C@@H](O)[C@H]2O)c2cc3c(c(O)c21)OCO3` [NARCICLASINE] registered an Activity in assay [1] of over 85%.
On to `C=C1CCC[C@@H]2[C@@H](CC[C@@]3(C)CC[C@H]([C@H](C)C(=O)O)OO3)[C@H](C)CC[C@@]12C` [SIGMOSCEPTRELLIN B], for which the IC50 in [2] (setting [25]), in assay [3] (setting [26]), in assay [4] (setting [27]), in assay [5] (setting [28]), in assay [6] (setting [29]) and in [7] (setting [30]) was over 100 µM throughout. Besides, the IC50 (commonly the midpoint of a concentration-inhibition curve) in assay [8] (setting [31]) is over 100 µM.
Regarding `C=C1CCCC(C)(C)C1(O)CC/C(C)=C/CC[C@]1(C)CC[C@@H]([C@@H](C)C(=O)O)OO1` (stereo partly specified) [HURGHAPEROXIDE], the IC50 in assay [2] (setting [25]) worked out at 45 µM; in assay [3] (setting [26]), 73 µM; in assay [4] (setting [27]), 37 µM; in assay [5] (setting [28]) it was 31 µM; in assay [6] (setting [29]), 87 µM; in assay [7] (setting [30]), 83 µM. The IC50 in assay [8] (setting [31]) worked out at 73 µM.
`COC(=O)[C@@H](C)[C@H]1CC[C@@](C)(CCC2=C(C)CCCC2(C)C)OO1`: the IC50 result in assay [2] (mcf7), in assay [3] (pc-3), in assay [4] (hs 683), in assay [5] (a549), in [6] (u-251) and in [7] (u-373mg atcc) was “ND(Unstable)” in each case. For the same compound, the IC50 entry in [8] (sk-mel-28) was “ND(Unstable)”.
As for `C/C(=C\CC[C@]1(C)CC[C@@H]([C@@H](C)C(=O)O)OO1)CCC12OC1(C)CCCC2(C)C` (relative stereo), the IC50 is 6 µM in assay [2] (setting [25]); 2 µM in [3] (setting [26]); 3 µM in [4] (setting [27]); 3 µM in [5] (setting [28]); 7 µM in assay [7] (setting [30]); 22 µM in [8] (setting [31]).
Consider `CC1=C(CC[C@]2(C)O[C@H]2CC[C@]2(C)CC[C@@H]([C@@H](C)C(=O)O)OO2)C(C)(C)CCC1` (relative stereo), for which the IC50 worked out at 4 µM in [2] (setting [25]); 1 µM in assay [3] (setting [26]); 3 µM in [4] (setting [27]); 3 µM in assay [5] (setting [28]); 4 µM in [7] (setting [30]); 15 µM in assay [8] (setting [31]).
In the case of `CC1=C(CC/C(C)=C/CC[C@@]2(C)CC[C@H]([C@H](C)C(=O)O)OO2)C(C)(C)CCC1`, the IC50 worked out at 6 µM in [9]; 26 µM in [10]; 7 µM in assay [2] (setting [25]); 3000 nM in assay [12]; 8 µM in assay [3] (setting [26]); 4 µM in assay [4] (setting [27]). Also, the IC50 in assay [5] (setting [28]) worked out at 3 µM; in assay [6] (setting [29]) it was 8 µM; in assay [17], 23 µM; in assay [7] (setting [30]), 7 µM; in assay [8] (setting [31]), 8 µM; in assay [24] it was 3000 nM. Further, the “growth inhibition (GI)” value in assay [11], in [13], in assay [15], in assay [16], in assay [20] and in [21] was “Active” each time. Besides, the Activity in assay [14] and in assay [22] was 30% throughout. Also, the result in [18] was Active. Also, the outcome in [19] and in assay [23] was inactive.
As for `COC(=O)[C@H](C)[C@H]1CC[C@@](C)(CCC2=C(C)CCCC2(C)C)OO1` [NUAPAPUIN A METHYL ESTER], the IC50 in [2] (setting [25]) came out at 51 µM; in [3] (setting [26]), 80 µM; in assay [4] (setting [27]), 38 µM; in assay [5] (setting [28]) it was 25 µM; in [6] (setting [29]) it was 91 µM; in [7] (setting [30]), 99 µM. Besides, the IC50 in [8] (setting [31]) was determined as 80 µM.
Turning to `C=C1CCC[C@@H]2[C@@](C)(CC[C@@]3(C)CC[C@H]([C@H](C)C(=O)OC)OO3)[C@H](C)CC[C@@]12C`, the IC50 in [2] (setting [25]) came out at 36 µM; in assay [3] (setting [26]) it was 44 µM; in [4] (setting [27]), 35 µM; in [5] (setting [28]), 24 µM; in [6] (setting [29]), 54 µM; in [7] (setting [30]), 53 µM. In addition, in assay [8] (setting [31]), the IC50 stood at 44 µM.
